Reference: ChEMBL document CHEMBL1165965, “Synthesis and structure-activity relationships of 1,2,3,4-tetrahydropyrido[2,3-b]pyrazines as potent and selective inhibitors of the anaplastic lymphoma kinase” (Bioorg Med Chem, 2010)

Assays:
[1] = target: T1, Serine/threonine-protein kinase BRSK2 (Homo sapiens) (UniProt Q8IWQ3); assay: Inhibition of BRSK2 at 1 uM
T1 sequence (whole entry): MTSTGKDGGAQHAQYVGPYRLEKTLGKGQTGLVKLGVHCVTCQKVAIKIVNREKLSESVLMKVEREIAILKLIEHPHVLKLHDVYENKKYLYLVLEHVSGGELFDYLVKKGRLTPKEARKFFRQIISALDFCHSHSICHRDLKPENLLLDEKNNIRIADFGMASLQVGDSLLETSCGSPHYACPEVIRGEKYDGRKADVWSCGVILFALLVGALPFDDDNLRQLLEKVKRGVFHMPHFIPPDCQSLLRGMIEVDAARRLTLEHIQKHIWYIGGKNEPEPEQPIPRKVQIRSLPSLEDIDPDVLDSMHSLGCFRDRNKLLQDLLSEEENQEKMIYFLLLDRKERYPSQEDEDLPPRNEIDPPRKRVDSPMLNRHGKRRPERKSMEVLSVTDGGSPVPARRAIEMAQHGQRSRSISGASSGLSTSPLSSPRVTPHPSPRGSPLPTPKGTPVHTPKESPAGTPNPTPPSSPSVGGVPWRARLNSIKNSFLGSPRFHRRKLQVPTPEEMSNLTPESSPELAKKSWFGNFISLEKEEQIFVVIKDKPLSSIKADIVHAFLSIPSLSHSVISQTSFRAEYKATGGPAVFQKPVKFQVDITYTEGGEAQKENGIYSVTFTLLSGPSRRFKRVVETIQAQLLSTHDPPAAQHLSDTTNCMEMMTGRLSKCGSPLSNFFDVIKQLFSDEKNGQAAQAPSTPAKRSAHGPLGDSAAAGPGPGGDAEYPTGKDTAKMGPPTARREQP
How it was run: (§1)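 Ambit KINOMEscan screen at a single concentration across a 250–400 kinase panel, recorded as percent inhibition. Selectivity was expressed as S(90), the fraction of kinases inhibited >90%.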

[2] = target: Fibroblast growth factor receptor 1 (Homo sapiens) (UniProt P11362); assay: Inhibition of FGFR1 at 1 uM
How it was run: (§2)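 Single-concentration screen using Ambit Bioscience KINOMEscan technology across a panel of 250–400 kinases. Per-kinase inhibition from this screen was summarized as S(90), the fraction of kinases inhibited by more than 90%.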

[3] = target: Vascular endothelial growth factor receptor 2 (Homo sapiens) (UniProt P35968); assay: Inhibition of VEGFR2 at 1 uM
[4] = target: T2, Ephrin type-B receptor 1 (Homo sapiens) (UniProt P54762); assay: Inhibition of EPHB1 at 1 uM; how it was run: as §2
T2 sequence (whole entry): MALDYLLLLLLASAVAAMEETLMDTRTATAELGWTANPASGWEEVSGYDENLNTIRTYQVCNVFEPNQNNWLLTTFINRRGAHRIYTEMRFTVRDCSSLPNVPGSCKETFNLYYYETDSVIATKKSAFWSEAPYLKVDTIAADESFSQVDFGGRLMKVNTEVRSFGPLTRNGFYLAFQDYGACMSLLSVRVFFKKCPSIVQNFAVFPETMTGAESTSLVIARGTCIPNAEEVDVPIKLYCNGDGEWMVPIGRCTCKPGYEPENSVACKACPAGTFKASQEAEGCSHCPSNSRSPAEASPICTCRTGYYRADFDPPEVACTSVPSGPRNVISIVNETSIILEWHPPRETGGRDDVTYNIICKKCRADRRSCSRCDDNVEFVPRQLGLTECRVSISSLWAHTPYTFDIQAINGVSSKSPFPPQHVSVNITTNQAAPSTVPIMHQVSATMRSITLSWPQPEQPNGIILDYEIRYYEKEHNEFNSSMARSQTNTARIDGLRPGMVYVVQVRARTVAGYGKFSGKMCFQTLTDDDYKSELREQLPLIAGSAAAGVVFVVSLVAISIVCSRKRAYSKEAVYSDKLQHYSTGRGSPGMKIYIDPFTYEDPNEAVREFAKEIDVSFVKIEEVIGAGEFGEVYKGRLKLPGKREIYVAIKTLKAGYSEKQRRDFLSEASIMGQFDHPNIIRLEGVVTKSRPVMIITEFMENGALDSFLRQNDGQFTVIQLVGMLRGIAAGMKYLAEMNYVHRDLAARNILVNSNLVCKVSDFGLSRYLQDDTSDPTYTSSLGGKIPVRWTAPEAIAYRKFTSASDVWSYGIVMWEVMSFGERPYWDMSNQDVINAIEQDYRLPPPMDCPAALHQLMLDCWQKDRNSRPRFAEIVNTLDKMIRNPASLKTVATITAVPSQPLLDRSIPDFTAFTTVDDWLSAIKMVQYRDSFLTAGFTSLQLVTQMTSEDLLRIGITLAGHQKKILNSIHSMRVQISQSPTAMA

[5] = target: MAP kinase-interacting serine/threonine-protein kinase 1 (Homo sapiens) (UniProt Q9BUB5); assay: Inhibition of MKNK1 at 1 uM
[6] = target: Epithelial discoidin domain-containing receptor 1 (Homo sapiens) (UniProt Q08345); assay: Inhibition of DDR1 at 1 uM; how it was run: as §2
[7] = target: Ribosomal protein S6 kinase alpha-4 (Homo sapiens) (UniProt O75676); assay: Inhibition of RPS6KA4 C-terminal domain2 at 1 uM
[8] = target: RAC-gamma serine/threonine-protein kinase (Homo sapiens) (UniProt Q9Y243); assay: Inhibition of AKT3 at 1 uM; how it was run: as §1
[9] = target: Serine/threonine-protein kinase MRCK gamma (Homo sapiens) (UniProt Q6DT37); assay: Inhibition of DMPK2 at 1 uM; how it was run: as §2
[10] = target: Serine/threonine-protein kinase/endoribonuclease IRE1 (Homo sapiens) (UniProt O75460); assay: Inhibition of ERN1 at 1 uM
Serine/threonine-protein kinase/endoribonuclease IRE1 (Homo sapiens), sequence (O75460 19-977 limits assumed): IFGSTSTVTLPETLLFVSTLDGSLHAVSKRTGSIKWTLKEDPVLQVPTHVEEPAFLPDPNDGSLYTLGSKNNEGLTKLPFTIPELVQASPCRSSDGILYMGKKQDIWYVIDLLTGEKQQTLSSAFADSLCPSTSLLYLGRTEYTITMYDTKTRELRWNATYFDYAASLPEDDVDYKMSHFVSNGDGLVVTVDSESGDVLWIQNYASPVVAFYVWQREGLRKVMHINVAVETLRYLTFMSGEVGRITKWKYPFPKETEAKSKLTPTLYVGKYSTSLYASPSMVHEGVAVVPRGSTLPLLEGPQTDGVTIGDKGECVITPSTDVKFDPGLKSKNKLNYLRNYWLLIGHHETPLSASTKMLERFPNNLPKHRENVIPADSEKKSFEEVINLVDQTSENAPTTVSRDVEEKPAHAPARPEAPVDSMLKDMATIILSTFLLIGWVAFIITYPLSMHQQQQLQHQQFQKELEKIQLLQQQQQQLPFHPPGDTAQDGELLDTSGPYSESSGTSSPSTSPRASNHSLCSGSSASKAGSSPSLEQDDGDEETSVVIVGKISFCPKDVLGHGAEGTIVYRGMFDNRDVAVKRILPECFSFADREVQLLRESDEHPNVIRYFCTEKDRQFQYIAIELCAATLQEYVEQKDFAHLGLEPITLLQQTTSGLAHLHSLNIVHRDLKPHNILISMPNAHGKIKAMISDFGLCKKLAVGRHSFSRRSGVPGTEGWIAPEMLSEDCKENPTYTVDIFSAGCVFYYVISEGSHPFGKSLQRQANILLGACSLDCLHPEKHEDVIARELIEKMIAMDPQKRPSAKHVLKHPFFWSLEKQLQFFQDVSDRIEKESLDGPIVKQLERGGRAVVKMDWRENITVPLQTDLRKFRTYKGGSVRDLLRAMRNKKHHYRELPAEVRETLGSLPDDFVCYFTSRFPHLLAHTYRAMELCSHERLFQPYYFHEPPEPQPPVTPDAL

Serine/threonine-protein kinase MRCK gamma (Homo sapiens), sequence (Q6DT37 whole entry): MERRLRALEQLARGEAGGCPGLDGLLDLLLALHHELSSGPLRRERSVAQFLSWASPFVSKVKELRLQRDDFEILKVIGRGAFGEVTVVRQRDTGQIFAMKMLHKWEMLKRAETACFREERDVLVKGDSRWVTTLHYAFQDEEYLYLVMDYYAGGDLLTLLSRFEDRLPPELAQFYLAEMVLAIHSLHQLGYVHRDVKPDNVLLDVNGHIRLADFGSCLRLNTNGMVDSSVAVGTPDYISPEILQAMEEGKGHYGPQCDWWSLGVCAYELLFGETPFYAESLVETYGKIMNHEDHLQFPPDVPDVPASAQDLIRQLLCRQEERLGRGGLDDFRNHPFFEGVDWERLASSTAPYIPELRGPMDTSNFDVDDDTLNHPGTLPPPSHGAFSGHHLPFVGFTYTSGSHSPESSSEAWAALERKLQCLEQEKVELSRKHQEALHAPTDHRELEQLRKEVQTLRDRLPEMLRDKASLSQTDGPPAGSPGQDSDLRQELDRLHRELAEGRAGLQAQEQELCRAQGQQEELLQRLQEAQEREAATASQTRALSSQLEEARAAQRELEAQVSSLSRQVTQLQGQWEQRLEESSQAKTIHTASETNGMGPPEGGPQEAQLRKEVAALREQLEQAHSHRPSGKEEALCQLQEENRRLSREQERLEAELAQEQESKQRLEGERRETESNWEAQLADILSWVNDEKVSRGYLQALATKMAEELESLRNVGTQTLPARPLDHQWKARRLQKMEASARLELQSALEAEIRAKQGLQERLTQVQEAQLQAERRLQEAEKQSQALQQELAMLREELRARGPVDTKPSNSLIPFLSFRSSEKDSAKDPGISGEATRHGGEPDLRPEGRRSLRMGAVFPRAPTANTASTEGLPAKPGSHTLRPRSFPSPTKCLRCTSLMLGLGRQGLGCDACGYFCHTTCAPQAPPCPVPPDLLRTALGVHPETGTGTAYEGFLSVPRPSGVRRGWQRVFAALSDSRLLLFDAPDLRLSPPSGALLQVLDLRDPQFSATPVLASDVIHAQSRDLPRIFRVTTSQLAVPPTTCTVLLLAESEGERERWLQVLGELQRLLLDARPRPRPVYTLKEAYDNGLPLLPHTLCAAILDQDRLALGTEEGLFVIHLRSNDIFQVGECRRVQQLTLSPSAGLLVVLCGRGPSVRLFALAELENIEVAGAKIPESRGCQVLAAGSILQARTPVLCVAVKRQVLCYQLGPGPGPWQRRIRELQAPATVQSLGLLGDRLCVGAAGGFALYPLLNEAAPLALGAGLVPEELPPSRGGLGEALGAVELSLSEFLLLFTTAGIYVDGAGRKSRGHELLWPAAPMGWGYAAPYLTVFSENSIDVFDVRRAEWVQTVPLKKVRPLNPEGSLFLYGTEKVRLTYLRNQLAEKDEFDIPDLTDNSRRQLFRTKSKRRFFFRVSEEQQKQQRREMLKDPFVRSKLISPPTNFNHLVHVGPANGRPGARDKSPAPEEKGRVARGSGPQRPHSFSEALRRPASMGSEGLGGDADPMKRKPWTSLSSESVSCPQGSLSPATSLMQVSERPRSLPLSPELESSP
Epithelial discoidin domain-containing receptor 1 (Homo sapiens), sequence (Q08345 whole entry, the tested form may be a part): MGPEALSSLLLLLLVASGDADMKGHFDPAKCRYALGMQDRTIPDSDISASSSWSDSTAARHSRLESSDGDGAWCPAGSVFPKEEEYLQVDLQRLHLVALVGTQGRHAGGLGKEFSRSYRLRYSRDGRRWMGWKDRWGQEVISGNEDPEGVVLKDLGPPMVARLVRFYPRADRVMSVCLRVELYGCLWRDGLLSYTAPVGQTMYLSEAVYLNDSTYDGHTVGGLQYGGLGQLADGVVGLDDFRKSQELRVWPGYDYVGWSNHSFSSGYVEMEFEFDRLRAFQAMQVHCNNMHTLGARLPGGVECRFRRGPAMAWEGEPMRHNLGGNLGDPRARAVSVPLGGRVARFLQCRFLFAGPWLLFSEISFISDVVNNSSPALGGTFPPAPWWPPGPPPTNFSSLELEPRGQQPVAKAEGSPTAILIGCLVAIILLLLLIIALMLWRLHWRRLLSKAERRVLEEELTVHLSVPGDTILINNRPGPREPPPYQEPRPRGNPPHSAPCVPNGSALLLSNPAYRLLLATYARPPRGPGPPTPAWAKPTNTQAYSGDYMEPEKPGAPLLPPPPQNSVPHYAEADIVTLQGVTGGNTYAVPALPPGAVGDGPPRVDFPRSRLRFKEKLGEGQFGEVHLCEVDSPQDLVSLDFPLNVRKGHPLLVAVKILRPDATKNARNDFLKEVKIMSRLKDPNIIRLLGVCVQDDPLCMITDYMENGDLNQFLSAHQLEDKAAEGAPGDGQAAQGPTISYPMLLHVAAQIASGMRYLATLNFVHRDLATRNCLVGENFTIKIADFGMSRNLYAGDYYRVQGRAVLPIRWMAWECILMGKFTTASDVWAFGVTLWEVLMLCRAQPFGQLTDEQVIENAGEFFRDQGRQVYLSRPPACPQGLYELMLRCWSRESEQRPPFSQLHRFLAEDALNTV
MAP kinase-interacting serine/threonine-protein kinase 1 (Homo sapiens), sequence (Q9BUB5 whole entry, looked up, the tested form may be a part): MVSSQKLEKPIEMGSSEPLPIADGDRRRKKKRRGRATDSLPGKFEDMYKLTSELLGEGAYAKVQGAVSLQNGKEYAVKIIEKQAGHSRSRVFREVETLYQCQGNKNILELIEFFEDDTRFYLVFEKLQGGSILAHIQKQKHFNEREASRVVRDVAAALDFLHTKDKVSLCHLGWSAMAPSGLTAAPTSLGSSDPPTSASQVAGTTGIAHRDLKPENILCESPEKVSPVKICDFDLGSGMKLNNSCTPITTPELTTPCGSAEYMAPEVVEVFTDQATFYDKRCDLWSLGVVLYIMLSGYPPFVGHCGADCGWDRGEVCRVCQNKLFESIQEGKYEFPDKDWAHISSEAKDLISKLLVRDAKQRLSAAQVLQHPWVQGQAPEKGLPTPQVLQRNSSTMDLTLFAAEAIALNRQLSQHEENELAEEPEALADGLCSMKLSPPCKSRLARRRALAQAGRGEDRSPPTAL
Ribosomal protein S6 kinase alpha-4 (Homo sapiens), sequence (O75676 whole entry, looked up, the tested form may be a part): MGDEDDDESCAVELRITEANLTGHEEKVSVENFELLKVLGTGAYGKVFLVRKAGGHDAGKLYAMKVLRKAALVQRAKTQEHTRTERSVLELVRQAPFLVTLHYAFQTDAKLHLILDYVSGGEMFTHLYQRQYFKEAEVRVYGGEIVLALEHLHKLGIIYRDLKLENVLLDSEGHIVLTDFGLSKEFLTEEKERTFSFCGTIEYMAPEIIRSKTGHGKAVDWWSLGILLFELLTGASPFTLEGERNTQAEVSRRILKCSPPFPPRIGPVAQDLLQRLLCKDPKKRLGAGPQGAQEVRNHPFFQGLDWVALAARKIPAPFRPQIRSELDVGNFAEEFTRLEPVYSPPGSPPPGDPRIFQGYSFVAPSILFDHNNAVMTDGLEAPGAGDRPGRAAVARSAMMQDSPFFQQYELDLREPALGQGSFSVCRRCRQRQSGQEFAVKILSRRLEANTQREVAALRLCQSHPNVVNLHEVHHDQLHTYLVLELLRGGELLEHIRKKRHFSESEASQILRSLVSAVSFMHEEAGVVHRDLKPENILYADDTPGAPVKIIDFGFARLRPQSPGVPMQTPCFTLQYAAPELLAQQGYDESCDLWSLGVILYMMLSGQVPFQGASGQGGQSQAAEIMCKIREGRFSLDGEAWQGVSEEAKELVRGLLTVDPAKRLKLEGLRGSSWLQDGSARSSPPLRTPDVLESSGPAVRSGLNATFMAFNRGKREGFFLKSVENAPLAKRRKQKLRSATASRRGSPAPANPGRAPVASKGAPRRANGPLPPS

SMILES | inhibition [1] [%] | inhibition [2] [%] | inhibition [3] [%] | inhibition [4] [%] | inhibition [5] [%] | inhibition [6] [%] | inhibition [7] [%] | inhibition [8] [%] | inhibition [9] [%] | inhibition [10] [%]
CN1CCN(c2ccc(-c3cnc4c(c3)N(Cc3cc(F)ccc3F)CCN4)cn2)CC1 | < 50 | < 50 | < 50 | < 50 | < 50 | < 50 | < 50 | < 50 | < 50 | < 50
O=C(c1ccc(-c2cnc3c(c2)N(Cc2cc(Cl)ccc2C(F)(F)F)CCN3)cc1)N1CCC(N2CCCC2)CC1 | 63.8 | < 50 | < 50 | < 50 |  | 84 |  | < 50 | < 50 | 
O=C(c1ccc(-c2cnc3c(c2)N(Cc2cc(Cl)ccc2C(F)(F)F)CCN3)cc1)N1CCCCC1 | < 50 | < 50 | < 50 | < 50 |  | < 50 |  | < 50 | < 50 | 
CN1CCN(c2ccc(-c3cnc4c(c3)N(Cc3c(F)ccc(F)c3Cl)CCN4)cn2)CC1 | < 50 | < 50 | < 50 | < 50 | < 50 | < 50 | < 50 | < 50 | < 50 | < 50
COC1CCN(C(=O)c2ccc(-c3cnc4c(c3)N(Cc3cc(Cl)ccc3C(F)(F)F)CCN4)cc2)CC1 | < 50 | < 50 | < 50 | < 50 |  | < 50 |  | < 50 | < 50 | 
O=C(O)c1ccc(-c2cnc3c(c2)N(Cc2cc(Cl)ccc2C(F)(F)F)CCN3)cc1 | < 50 | < 50 | < 50 | < 50 |  | < 50 |  | < 50 | < 50 | 
CC(=O)N1CCN(c2cc(-c3cnc4c(c3)N(Cc3cc(Cl)ccc3C(F)(F)F)CCN4)ccn2)CC1 | < 50 | < 50 | < 50 | < 50 | < 50 | < 50 | < 50 | < 50 | < 50 | < 50
FC(F)(F)c1ccc(Cl)cc1CN1CCNc2ncc(-c3ccnc(N4CCNCC4)c3)cc21 | < 50 | < 50 | < 50 | < 50 | < 50 | 96 | < 50 | < 50 | < 50 | < 50
CN1CCN(c2ccc(-c3cnc4c(c3)N(Cc3cc(Cl)ccc3C(F)(F)F)CCN4)cn2)CC1 | < 50 | < 50 | < 50 | < 50 | < 50 | < 50 | < 50 | < 50 | < 50 | < 50
CN1CCN(c2ccc(-c3cnc4c(c3)N(Cc3cc(Cl)ccc3Cl)CCN4)cn2)CC1 | < 50 | < 50 | < 50 | < 50 | < 50 | < 50 | < 50 | < 50 | < 50 | < 50
